# According to ChEMBL document CHEMBL1155326, “Design, synthesis and evaluation of 4,5-di-substituted acridone ligands with high G-quadruplex affinity and selectivity, together with low toxicity to normal cells” (Bioorg Med Chem Lett, 2009):
# Active and inactive are the calls of the source. No cut-off for these calls is given here.
# What was measured:
# Nucleic Acid [1] = test: Binding affinity to human telomeric G4 DNA of sequence 5'-FAM-d(GGG[TTAGGG]3)-TAMRA-3' assessed as change in melting temperature by FRET DNA melting assay; type: nucleic-acid assay
# Nucleic Acid [2] = test: Binding affinity to human Duplex DNA of sequence 5'-FAM-dTATAGCTATA-HEG-TATAGCTATA-TAMRA-3' assessed as change in melting temperature by FRET DNA melting assay; type: nucleic-acid assay
# A549 [3] = test: Cytotoxicity against human A549 cell after 72 hrs by SRB assay; type: functional, cell-based; conditions: A549, 72 h
# IMR-90 (Homo sapiens) = test: Cytotoxicity against human IMR90 cell after 72 hrs by SRB assay; conditions: IMR-90, 72 h
# MCF7 [4] = test: Cytotoxicity against human MCF7 by SRB assay; type: functional, cell-based
# MCF7 [5] = test: Cytotoxic activity in human MCF7 cell assessed as number of scenescence cell at 10 uM after 1 week; type: functional
# Method in brief: (§1)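 Long-term MCF7 or A549 cultures were dosed at the start and then re-dosed three times weekly. At each re-dose the medium was discarded, cells were PBS-washed, and fresh medium plus compound was added. For staining, 1 × 10^5 cells per well were plated in medium with compound. After 24 h they were stained for senescence-associated β-galactosidase, and blue cells were counted by microscopy.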
# MCF7 [6] = test: Cytotoxic activity in human MCF7 cell assessed as number of scenescence cell at 10 uM after 3 weeks; type: functional; method in brief: as §1
# MCF7 [7] = test: Cytotoxic activity in human MCF7 cell assessed as number of scenescence cell at 10 uM after 4 weeks; type: functional; method in brief: as §1
# MCF7 [8] = test: Cytotoxic activity in human MCF7 cell assessed as number of scenescence cell at 10 uM after 5 weeks; type: functional; method in brief: as §1
# MCF7 [9] = test: Cytotoxic activity in human MCF7 cell assessed by number of scenescence cell at 25 uM after 1 week; type: functional; method in brief: as §1
# MCF7 [10] = test: Cytotoxic activity in human MCF7 cell assessed by number of scenescence cell at 25 uM after 3 weeks; type: functional; method in brief: as §1
# MCF7 [11] = test: Cytotoxic activity in human MCF7 cell assessed by number of scenescence cell at 35 uM after 1 week; type: functional; method in brief: as §1
# A549 [12] = test: Cytotoxic activity in human A549 cell assessed by number of scenescence cell at 10 uM after 1 weeks; type: functional; method in brief: as §1
# A549 [13] = test: Cytotoxic activity in human A549 cell assessed by number of scenescence cell at 10 uM after 3 weeks; type: functional; method in brief: as §1
# A549 [14] = test: Cytotoxic activity in human A549 cell assessed by number of scenescence cell at 10 uM after 4 weeks; type: functional; method in brief: as §1
# A549 [15] = test: Cytotoxic activity in human A549 cell assessed by number of scenescence cell at 10 uM after 5 weeks; type: functional; method in brief: as §1
# A549 [16] = test: Cytotoxic activity in human A549 cell assessed by number of scenescence cell at 25 uM after 1 week; type: functional; method in brief: as §1
# A549 [17] = test: Cytotoxic activity in human A549 cell assessed by number of scenescence cell at 25 uM after 3 weeks; type: functional; method in brief: as §1
# A549 [18] = test: Cytotoxic activity in human A549 cell assessed by number of scenescence cell at 25 uM after 4 weeks; type: functional; method in brief: as §1
# A549 [19] = test: Cytotoxic activity in human A549 cell assessed by number of scenescence cell at 25 uM after 5 weeks; type: functional; method in brief: as §1
# A549 [20] = test: Cytotoxic activity in human A549 cell assessed by number of scenescence cell at 35 uM after 1 week; type: functional; method in brief: as §1
# A549 [21] = test: Cytotoxic activity in human A549 cell assessed by number of scenescence cell at 35 uM after 3 weeks; type: functional; method in brief: as §1
# A549 [22] = test: Cytotoxic activity in human A549 cell assessed by number of scenescence cell at 35 uM after 4 weeks; type: functional; method in brief: as §1
# A549 [23] = test: Cytotoxic activity in human A549 cell assessed by number of scenescence cell at 35 uM after 5 weeks; type: functional; method in brief: as §1
# Nucleic Acid [24] = test: Telomere shortening in DNA assessed by measuring telomere length after 6 weeks; type: nucleic-acid assay
# [25] = molecular target: Telomerase reverse transcriptase (Homo sapiens) (UniProt O14746); test: Inhibition of Telomerase by TRAP-LIG assay
# Telomerase reverse transcriptase (Homo sapiens), sequence (O14746 whole entry): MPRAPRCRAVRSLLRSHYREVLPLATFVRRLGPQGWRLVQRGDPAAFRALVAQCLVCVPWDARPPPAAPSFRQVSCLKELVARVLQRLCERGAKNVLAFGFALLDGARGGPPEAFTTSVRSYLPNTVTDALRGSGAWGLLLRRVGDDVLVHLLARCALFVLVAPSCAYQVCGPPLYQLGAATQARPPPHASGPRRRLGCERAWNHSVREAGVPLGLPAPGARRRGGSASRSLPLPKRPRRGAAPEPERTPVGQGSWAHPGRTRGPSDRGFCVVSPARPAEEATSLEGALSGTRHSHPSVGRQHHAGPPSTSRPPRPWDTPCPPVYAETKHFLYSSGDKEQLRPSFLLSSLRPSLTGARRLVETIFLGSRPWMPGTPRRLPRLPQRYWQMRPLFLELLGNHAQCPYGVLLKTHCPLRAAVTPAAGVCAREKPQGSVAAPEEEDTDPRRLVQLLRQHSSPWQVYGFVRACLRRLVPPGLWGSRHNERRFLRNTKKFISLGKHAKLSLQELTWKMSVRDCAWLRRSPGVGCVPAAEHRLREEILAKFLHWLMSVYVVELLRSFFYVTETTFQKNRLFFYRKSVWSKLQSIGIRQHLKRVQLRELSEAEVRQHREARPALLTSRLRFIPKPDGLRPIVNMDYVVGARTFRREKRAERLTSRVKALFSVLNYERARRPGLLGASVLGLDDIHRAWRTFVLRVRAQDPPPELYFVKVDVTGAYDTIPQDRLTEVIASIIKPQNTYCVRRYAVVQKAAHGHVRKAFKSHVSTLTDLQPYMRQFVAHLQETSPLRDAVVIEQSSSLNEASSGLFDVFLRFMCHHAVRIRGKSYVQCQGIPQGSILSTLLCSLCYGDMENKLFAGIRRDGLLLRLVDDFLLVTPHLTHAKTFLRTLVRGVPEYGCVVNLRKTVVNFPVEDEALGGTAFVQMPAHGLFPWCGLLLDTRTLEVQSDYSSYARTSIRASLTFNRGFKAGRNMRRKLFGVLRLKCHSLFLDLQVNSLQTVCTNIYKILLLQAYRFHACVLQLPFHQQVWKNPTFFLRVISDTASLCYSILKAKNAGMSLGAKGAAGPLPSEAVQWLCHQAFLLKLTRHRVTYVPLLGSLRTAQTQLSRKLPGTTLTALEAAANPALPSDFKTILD
# MCF7 (Homo sapiens) [26] = test: Cytotoxicity against human MCF7 at 10 uM by assessed as population doublings SRB assay
# [27] = Cytotoxicity against human IMR90 cell after 72 hrs by SRB assay; type: cell-based; conditions: IMR-90, 72 h
# MCF7 [28] = test: Cytotoxicity against human MCF7 cell after 72 hrs by SRB assay; type: functional, cell-based; conditions: MCF7, 72 h
# MCF7 (Homo sapiens) [29] = test: Cytotoxicity against human MCF7 cell after 72 hrs by SRB assay; conditions: MCF7, 72 h
# MCF7 [30] = test: Cytotoxic activity in human MCF7 cell assessed by number of scenescence cell at 5 uM after 4 weeks; type: functional; method in brief: as §1
# MCF7 [31] = test: Cytotoxic activity in human MCF7 cell assessed by number of scenescence cell at 5 uM after 5 weeks; type: functional; method in brief: as §1
# MCF7 [32] = test: Cytotoxic activity in human MCF7 cell assessed by number of scenescence cell at 15 uM after 4 weeks; type: functional; method in brief: as §1
# MCF7 [33] = test: Cytotoxic activity in human MCF7 cell assessed by number of scenescence cell at 15 uM after 5 weeks; type: functional; method in brief: as §1
smiles,measurement,setting,value
O=C(CCCN1CCCC1)Nc1ccc(NC(=O)c2cccc3c(=O)c4cccc(C(=O)Nc5ccc(NC(=O)CCCN6CCCC6)cc5)c4[nH]c23)cc1,ΔTm,Nucleic Acid [1],15 °C
same,ΔTm,Nucleic Acid [2],0 °C
same,IC50,A549 [3],8 µM
same,IC50,IMR-90 (Homo sapiens),> 100 µM
CN1CCN(CCC(=O)Nc2ccc(NC(=O)c3cccc4c(=O)c5cccc(C(=O)Nc6ccc(NC(=O)CCN7CCN(C)CC7)cc6)c5[nH]c34)cc2)CC1,ΔTm,Nucleic Acid [1],31 °C
same,ΔTm,Nucleic Acid [2],1.5 °C
same,IC50,A549 [3],> 100 µM
same,IC50,IMR-90 (Homo sapiens),> 100 µM
O=C(CCN1CCCC1)Nc1cccc(NC(=O)c2cccc3c(=O)c4cccc(C(=O)Nc5cccc(NC(=O)CCN6CCCC6)c5)c4[nH]c23)c1,ΔTm,Nucleic Acid [1],29 °C
same,ΔTm,Nucleic Acid [2],3 °C
same,IC50,A549 [3],> 100 µM
same,IC50,MCF7 [4],84 µM
same,Activity,MCF7 [5],2%
same,Activity,MCF7 [6],3%
same,Activity,MCF7 [7],0%
same,Activity,MCF7 [8],1%
same,Activity,MCF7 [9],3%
same,Activity,MCF7 [10],25%
same,Activity,MCF7 [11],12%
same,Activity,A549 [12],0%
same,Activity,A549 [13],12%
same,Activity,A549 [14],0%
same,Activity,A549 [15],0%
same,Activity,A549 [16],9%
same,Activity,A549 [17],21%
same,Activity,A549 [18],0%
same,Activity,A549 [19],0%
same,Activity,A549 [20],8%
same,Activity,A549 [21],30%
same,Activity,A549 [22],0%
same,Activity,A549 [23],0%
same,Activity,Nucleic Acid [24],inactive
same,Activity,[25],inactive
same,IC50,IMR-90 (Homo sapiens),> 100 µM
same,Activity,MCF7 (Homo sapiens) [26],17.5
O=C(CCCCN1CCCC1)Nc1ccc(NC(=O)c2cccc3c(=O)c4cccc(C(=O)Nc5ccc(NC(=O)CCCCN6CCCC6)cc5)c4[nH]c23)cc1,ΔTm,Nucleic Acid [1],22.5 °C
same,ΔTm,Nucleic Acid [2],0.75 °C
same,IC50,[27],2 µM
same,IC50,A549 [3],43 µM
same,IC50,MCF7 [28],> 100 µM
CN1CCN(CCCNc2ccc(NC(=O)c3cccc4c(=O)c5cccc(C(=O)Nc6ccc(NCCCN7CCN(C)CC7)cc6)c5[nH]c34)cc2)CC1,ΔTm,Nucleic Acid [1],28 °C
same,ΔTm,Nucleic Acid [2],1.5 °C
same,IC50,A549 [3],> 100 µM
same,IC50,IMR-90 (Homo sapiens),> 100 µM
O=C(CN1CCCC1)Nc1ccc(NC(=O)c2cccc3c(=O)c4cccc(C(=O)Nc5ccc(NC(=O)CN6CCCC6)cc5)c4[nH]c23)cc1,ΔTm,Nucleic Acid [1],25.5 °C
same,ΔTm,Nucleic Acid [2],0.5 °C
same,IC50,A549 [3],> 100 µM
same,IC50,IMR-90 (Homo sapiens),> 100 µM
CN(C)CCCNC(=O)c1cccc2c(=O)c3cccc(C(=O)NCCCN(C)C)c3[nH]c12,ΔTm,Nucleic Acid [1],7 °C
same,ΔTm,Nucleic Acid [2],1 °C
same,IC50,A549 [3],62 µM
same,IC50,IMR-90 (Homo sapiens),> 100 µM
O=C(Nc1ccc(NCCCN2CCOCC2)cc1)c1cccc2c(=O)c3cccc(C(=O)Nc4ccc(NCCCN5CCOCC5)cc4)c3[nH]c12,ΔTm,Nucleic Acid [1],20 °C
same,ΔTm,Nucleic Acid [2],0 °C
same,IC50,A549 [3],> 100 µM
same,IC50,MCF7 (Homo sapiens) [29],> 100 µM
same,IC50,IMR-90 (Homo sapiens),> 100 µM
CN(C)CCCNc1ccc(NC(=O)c2cccc3c(=O)c4cccc(C(=O)Nc5ccc(NCCCN(C)C)cc5)c4[nH]c23)cc1,ΔTm,Nucleic Acid [1],31 °C
same,ΔTm,Nucleic Acid [2],2.5 °C
same,IC50,A549 [3],> 100 µM
same,IC50,IMR-90 (Homo sapiens),> 100 µM
O=C(CCn1ccnc1)Nc1ccc(NC(=O)c2cccc3c(=O)c4cccc(C(=O)Nc5ccc(NC(=O)CCn6ccnc6)cc5)c4[nH]c23)cc1,ΔTm,Nucleic Acid [1],15 °C
same,ΔTm,Nucleic Acid [2],0.5 °C
same,IC50,A549 [3],19 µM
same,IC50,IMR-90 (Homo sapiens),> 100 µM
O=C(CCN1CCOCC1)Nc1ccc(NC(=O)c2cccc3c(=O)c4cccc(C(=O)Nc5ccc(NC(=O)CCN6CCOCC6)cc5)c4[nH]c23)cc1,ΔTm,Nucleic Acid [1],19 °C
same,ΔTm,Nucleic Acid [2],0 °C
same,IC50,A549 [3],> 100 µM
same,IC50,MCF7 (Homo sapiens) [29],> 100 µM
same,IC50,IMR-90 (Homo sapiens),> 100 µM
O=C(CCN1CCCC1)Nc1ccc(NC(=O)c2cccc3c(=O)c4ccccc4[nH]c23)cc1,ΔTm,Nucleic Acid [1],11 °C
same,ΔTm,Nucleic Acid [2],0.5 °C
same,IC50,A549 [3],16 µM
same,IC50,MCF7 (Homo sapiens) [29],9 µM
same,IC50,IMR-90 (Homo sapiens),7.5 µM
O=C(CCNC1CCCCC1)Nc1ccc(NC(=O)c2cccc3c(=O)c4cccc(C(=O)Nc5ccc(NC(=O)CCNC6CCCCC6)cc5)c4[nH]c23)cc1,ΔTm,Nucleic Acid [1],24.5 °C
same,ΔTm,Nucleic Acid [2],0 °C
same,IC50,A549 [3],31 µM
same,IC50,IMR-90 (Homo sapiens),> 100 µM
O=C(CCC(=O)N1CCCC1)Nc1ccc(NC(=O)c2cccc3c(=O)c4cccc(C(=O)Nc5ccc(NC(=O)CCC(=O)N6CCCC6)cc5)c4[nH]c23)cc1,ΔTm,Nucleic Acid [1],0 °C
same,ΔTm,Nucleic Acid [2],0 °C
same,IC50,A549 [3],27 µM
same,IC50,IMR-90 (Homo sapiens),> 100 µM
CN(C)CCC(=O)Nc1ccc(NC(=O)c2cccc3c(=O)c4cccc(C(=O)Nc5ccc(NC(=O)CCN(C)C)cc5)c4[nH]c23)cc1,ΔTm,Nucleic Acid [1],32 °C
same,ΔTm,Nucleic Acid [2],2.5 °C
same,IC50,A549 [3],15 µM
same,Activity,MCF7 [30],2%
same,Activity,MCF7 [31],2%
same,Activity,MCF7 [32],0%
same,Activity,MCF7 [33],5%
same,Activity,Nucleic Acid [24],inactive
same,Activity,[25],inactive
same,IC50,IMR-90 (Homo sapiens),> 100 µM
Cn1cc(NC(=O)c2cccc3c(=O)c4cccc(C(=O)Nc5cc(C(=O)NCCCN6CCCC6)n(C)c5)c4[nH]c23)cc1C(=O)NCCCN1CCCC1,ΔTm,Nucleic Acid [1],15 °C
same,ΔTm,Nucleic Acid [2],0 °C
same,IC50,A549 [3],21 µM
same,IC50,IMR-90 (Homo sapiens),> 100 µM
O=C(CCN1CCCCC1)Nc1ccc(NC(=O)c2cccc3c(=O)c4cccc(C(=O)Nc5ccc(NC(=O)CCN6CCCCC6)cc5)c4[nH]c23)cc1,ΔTm,Nucleic Acid [1],31 °C
same,ΔTm,Nucleic Acid [2],1.5 °C
same,IC50,A549 [3],> 100 µM
same,IC50,IMR-90 (Homo sapiens),> 100 µM
O=C(CCN1CCCC1)Nc1ccc(NC(=O)c2cccc3c(=O)c4cccc(C(=O)Nc5ccc(NC(=O)CCN6CCCC6)cc5)c4[nH]c23)cc1,ΔTm,Nucleic Acid [1],34 °C
same,ΔTm,Nucleic Acid [2],2.5 °C
same,IC50,A549 [3],16 µM
same,IC50,IMR-90 (Homo sapiens),> 100 µM
O=C(Nc1ccc(NCCCN2CCCC2)cc1)c1cccc2c(=O)c3cccc(C(=O)Nc4ccc(NCCCN5CCCC5)cc4)c3[nH]c12,ΔTm,Nucleic Acid [1],33 °C
same,ΔTm,Nucleic Acid [2],2.5 °C
same,IC50,A549 [3],66 µM
same,IC50,IMR-90 (Homo sapiens),> 100 µM
